According to ChEMBL document CHEMBL1132793, “Chiral synthesis and pharmacological evaluation of NPS 1407: a potent, stereoselective NMDA receptor antagonist” (Bioorg Med Chem Lett, 2000):
pIC50: −log10 of the molar value.

Tests used:
Mus musculus [1] = assay: Relative anticonvulsant potency in frings mice by intraperitoneal administration expressed as effective dose; assay type: functional; conditions: ip
How it was run: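 Frings audiogenic seizure-susceptible mice of both sexes (18–25 g), in groups of eight, given varying ip doses. At the time of peak effect, each mouse was exposed to a 110 dB (11 kHz) sound for 20 s and observed for 25 s. Absence of hindlimb tonic extension counted as protection. ED50 by probit analysis.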

Mus musculus [2] = assay: Relative anticonvulsant potency in frings mice by peroral administration expressed as effective dose; assay type: functional; conditions: po
Mus musculus [3] = assay: Lethality in mice following 30 mg/kg/day ip dose; 4/7; assay type: ADME, organism-based; parameters: route intraperitoneal; conditions: in vivo
Mus musculus [4] = assay: Lethality in mice following 60 mg/kg/day ip dose; 8/8; assay type: ADME, organism-based; parameters: route intraperitoneal; conditions: in vivo
[5] = Relative anticonvulsant potency in frings mice by peroral administration expressed as toxic dose; assay type: ADME, organism-based; conditions: mouse, in vivo, po
Glutamate NMDA receptor [6] = assay: The compound was tested in vitro for the displacement of the radioligand (+)-[3H]-MK-801 from synaptic plasma membranes from rat cortex against N-methyl-D-aspartate glutamate receptor; assay type: cell-free
Glutamate NMDA receptor [7] = assay: The compound was tested in vitro for the inhibition of N-methyl-D-aspartate glutamate receptor in rat cerebellar granule cells (RCGCs).
How it was run: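 Cultured rat cerebellar granule cells; cytosolic calcium rise stimulated by NMDA (50 µM) plus glycine (1 µM). Multiple cumulative concentration–response curves with at least five concentrations per test substance; IC50 by logit analysis.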

SMILES	ED50 (Mus musculus [1]) [mg/kg]	ED50 (Mus musculus [2]) [mg/kg]	Lethality (Mus musculus [3])	Lethality (Mus musculus [4])	TD50 [5] [mg/kg]	pIC50 (Glutamate NMDA receptor [6])	pIC50 (Glutamate NMDA receptor [7])
NCCC(c1cccc(F)c1)c1cccc(F)c1	2.1	9.7	–	–	–	–	–
CC(N)CC(c1cccc(F)c1)c1cccc(F)c1 (configuration not stated)	4.9	5.1	Lethal	Lethal	18.3	5.98	6.84
C[C@H](N)CC(c1cccc(F)c1)c1cccc(F)c1	2.7	7.3	–	–	18.6	6.12	7.05
C[C@@H](N)CC(c1cccc(F)c1)c1cccc(F)c1	9.1	–	–	–	–	5.35	5.95
